High-throughput results (PubChem BioAssay)
The list is not random: actives were taken first. Their share in the collection is about 1.9%.
LMPTP inh: blocks human LMPTP phosphatase; P24666; recombinant LMPTP-A, OMFP fluorogenic substrate, fluorescence intensity; inhibition, % at 20 µM; hit rate 0.22% among 360,000; AID 651560;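 active = compounds that cut the enzyme signal by at least half of the control window in the single-dose screen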;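 note: plate controls were DMSO wells with enzyme plus substrate for no effect and substrate without enzyme for full effect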
Target sequence (P24666 whole entry, looked up): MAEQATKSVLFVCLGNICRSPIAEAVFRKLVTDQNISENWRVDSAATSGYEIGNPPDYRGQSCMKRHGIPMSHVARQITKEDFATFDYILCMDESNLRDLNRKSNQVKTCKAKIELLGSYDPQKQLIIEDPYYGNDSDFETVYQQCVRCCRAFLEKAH
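Material: LMPTP-A; amount: 0.625 nM enzyme; doses: single 20 µM dose; times: reaction 50 min, room temperature, dark; technique: fluorescence intensity of OMFP turnover product; benchmarks: no-enzyme and uninhibited controls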
SUMO1-SIM PPI: alters human SUMO1 binding to SIM partners; SUMO1 binding to a labelled peptide, TR-FRET, 1 h; inhibition, % at 20 µM; hit rate 0.33% among 360,000; in the data active = inhibition above about 37%
FAS TE block: FAS thioesterase (human) inhibition | inhibition, % at 15 µM | hit rate 0.67% among 360,000 | P49327 | recombinant FAS-TE, OMFH fluorogenic substrate, fluorescence endpoint | AID 602261;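 active = compounds whose normalised, plate-corrected inhibition of enzyme fluorescence in the single-dose primary screen is 50% or more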;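 note: 0% = DMSO with enzyme and 100% = substrate without enzyme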
Scp-1 inhibitor: Scp-1 (human) phosphatase inhibition | Q9GZU7 | Recombinant Scp1, phosphopeptide, malachite green phosphate absorbance | inhibition, % at 20 µM | hit rate 0.88% among 340,000 | AID 493091;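 active = inhibition above about 50% at 20 µM, limit read from the data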;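 note: plate controls were DMSO wells with enzyme for no effect and wells lacking enzyme for full effect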
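Times: enzyme reaction 45 min at room temperature, colour 5 min, stabilisation 30 min. Material: SCP-1 catalytic fragment, aa 76-261. Medium: Acidic Tris acetate buffer with magnesium and detergent. Signal: colorimetric free-phosphate detection, absorbance 630 nm. Read-out basis: % inhibition of SCP-1 phosphate liberation. Reagent: Phosphorylated 17-residue peptide substrate.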
STEP block: STEP (human) phosphatase inhibition | recombinant STEP, OMFP fluorogenic substrate, fluorescence | inhibition, % at 20 µM | hit rate 0.25% among 360,000 | AID 588621 | P54829;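 active = inhibition at 20 µM, scaled per plate between control wells, above about 37%, limit read from the data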;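 note: 0% = DMSO with enzyme and substrate and 100% = substrate only without enzyme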
Target sequence (P54829 whole entry, looked up): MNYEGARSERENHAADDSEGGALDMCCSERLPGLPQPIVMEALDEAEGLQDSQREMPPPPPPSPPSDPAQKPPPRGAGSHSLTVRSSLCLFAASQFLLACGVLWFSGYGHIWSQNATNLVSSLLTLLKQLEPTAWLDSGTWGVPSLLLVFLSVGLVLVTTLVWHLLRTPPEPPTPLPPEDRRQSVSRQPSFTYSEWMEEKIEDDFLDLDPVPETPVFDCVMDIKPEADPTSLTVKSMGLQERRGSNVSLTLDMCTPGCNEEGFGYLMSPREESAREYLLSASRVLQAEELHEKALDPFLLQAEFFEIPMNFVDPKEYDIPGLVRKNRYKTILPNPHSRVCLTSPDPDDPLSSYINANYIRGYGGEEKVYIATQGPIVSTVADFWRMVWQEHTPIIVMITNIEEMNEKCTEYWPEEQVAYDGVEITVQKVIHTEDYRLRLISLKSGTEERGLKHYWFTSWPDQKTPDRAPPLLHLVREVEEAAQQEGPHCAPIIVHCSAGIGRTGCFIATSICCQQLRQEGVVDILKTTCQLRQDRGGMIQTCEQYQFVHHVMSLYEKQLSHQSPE
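System: STEP (striatal-enriched tyrosine phosphatase) enzyme, cell-free; medium: Bis-Tris pH 6.0 buffer with DTT, detergent; dosing: 20 µM, 1% DMSO; times: reaction 20 min, ambient temperature; detection: fluorescence, 480/540 nm; read-out basis: normalized % inhibition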
Scp1 confirm: Scp-1 (human) inhibition, single-dose confirmed | shares compounds with Scp-1 inhibitor | recombinant SCP-1 catalytic domain, phosphate release, malachite green absorbance | inhibition, % at 20 µM | hit rate 61% among 2,500 | AID 540281;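 note: plate controls were DMSO with enzyme for no effect and buffer wells lacking enzyme for full effect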
MG interference: counter-screen for Scp-1 inhibitors: colorimetric interference; 2,500 tested, under 10 active; shares compounds with Scp-1 inhibitor; Colorimetric interference counterscreen, malachite green absorbance 630 nm; apparent inhibition (interference), % at 20 µM; AID 540313;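 note: compounds added after enzyme reaction finished so only phosphate colour detection is probed; plate controls were DMSO wells with completed Scp-1 reaction for no effect and substrate wells lacking enzyme for full effect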
Scp1 DSF: binds human Scp-1, shifting its melting temperature. thermal shift relative to vanadate control, % at 40 µM. hit rate 25% among 1,500. shares compounds with Scp-1 inhibitor. AID 540329. Recombinant SCP1, Sypro Orange thermal shift Tm;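 active = substances whose mean melting-temperature shift, as a percentage of the reference inhibitor's shift, reaches about 5.3%, limit read from the data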;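 note: 0% = Tm of DMSO wells and 100% = Tm with sodium orthovanadate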
Numbers without * were called inactive; . = no result given.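 Rule for the calls, unless noted: active = inhibition of at least 30% at 20 µM; inactive = the rest.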

SMILES	LMPTP inh	SUMO1-SIM PPI	FAS TE block	Scp-1 inhibitor	STEP block	Scp1 confirm	MG interference	others
O=C(COC(=O)CNC(=O)c1ccccc1F)Nc1ccc2[nH]c(=O)[nH]c2c1	0.7	26.5	-4.9	-4.0	-2.4	.	.
CCN(C[C@H]1N[C@@](Cc2ccccc2)(C(=O)OC)[C@H]2C(=O)N(C)C(=O)[C@@H]12)C(=O)COC	1.4	2.4	-8.6	50.4*	-4.2	-2.1	-3.0
COc1cccc(NS(=O)(=O)c2cc3c(cc2C)N(C(C)=O)CCO3)c1	-1.3	-1.3	-5.0	87.3*	2.3	-23.7	-20.3
COc1ccc(CCNC(=O)CCCn2c(=S)[nH]c3ccsc3c2=O)cc1OC	1.5	-3.6	-6.1	.	-3.7	.	.
CCOc1ccc(CCNC(=O)/C=C/c2ccco2)cc1OCC	-1.6	-11.9	-3.8	67.3*	0.8	-9.0	-20.8
O=C(COC(=O)C1CC1)Nc1ccc2[nH]c(=O)[nH]c2c1	1.7	7.5	-7.7	1.9	2.6	.	.
NS(=O)(=O)c1ccc(CNC(=O)/C=C/c2ccco2)cc1	5.6	20.7	-1.9	84.2*	4.4	70.1*	-5.4	Scp1 DSF=2.8
COc1ccc(/C=N/NC(=O)c2cccc([N+](=O)[O-])c2)cc1O	0.4	-19.8	0.3	-2.9	1.1	.	.
CCOC1=C2[C@@H](CN(S(=O)(=O)c3ccc(C)cc3)[C@H]2c2ccccc2Cl)[C@H]2C(=O)NC(=O)[C@H]2C1	-0.8	2.2	3.1	.	2.7	.	.
CCn1c(=O)c(NC(=O)c2ccccc2)c2n(c1=S)CCCCC2	-2.3	1.9	-1.5	60.9*	-5.1	40.3*	-13.9	Scp1 DSF=-13.4
OCCN1CCN(c2ncnc3c2ncn3[C@H]2CN(Cc3cccc(C(F)(F)F)c3)C[C@@H](CO)O2)CC1	-0.6	2.6	-8.1	.	-3.1	.	.
CCOC(=O)CN1C(=O)N[C@@H](c2cccs2)C(C(=O)OC)=C1C	-0.9	0.6	-3.8	57.7*	3.0	-5.6	-8.7
O=C(COC(=O)c1ccc([N+](=O)[O-])cc1)NCCC1=CCCCC1	-0.3	-22.2	38.2	-4.9	-2.3	.	.
Cc1ccc(CNC(=O)c2ccc3c(=O)c(O)c(-c4ccc(C)cc4)[nH]c3c2)cc1	-3.9	-3.0	-15.0	55.8*	1.8	51.3*	-9.6	Scp1 DSF=-4.6
Cc1ccc(S(=O)(=O)N2C3CCCCC3O[C@H]2CC(=O)c2cccc3ccccc23)cc1 (some centres not stated)	1.5	1.3	.	.	.	.	.
O=C(CCCN1C(=O)/C(=C/c2ccccc2Cl)SC1=S)Nc1cccnc1	4.7	-21.5	44.5	-3.6	-2.0	.	.
Nc1cc(C(=O)OCC(=O)c2ccc(CC(=O)N3CCOCC3)s2)ccc1Cl	8.2	-9.3	-7.8	54.2*	2.5	39.4*	-15.8	Scp1 DSF=6.2*
C#Cc1ccc([C@@H]2C=C(C(=O)O)O[C@H](OCC)[C@H]2CCCO)cc1	-1.2	30.5	-6.1	52.6*	11.9	47.2*	-17.2	Scp1 DSF=-13.0
Cc1cccc(N2CCN(S(=O)(=O)c3ccc4c(c3)C(C)(C)C(=O)N4C)CC2)c1C	6.4	0.5	23.5	85.2*	6.0	68.9*	-6.8	Scp1 DSF=-2.2
COc1ccccc1C(=O)N/C(=C/c1cccc([N+](=O)[O-])c1)C(=O)Nc1cccc(C(=O)O)c1	-1.7	-10.6	0.1	32.6	-2.0	.	.
CCS(=O)(=O)c1ccc2oc(Nc3ccc(OC)cc3)nc2c1	-1.2	6.3	2.4	-1.0	-1.0	.	.
O=C(NNC(=O)c1cc2cc3ccccc3nc2s1)c1cccc(C(F)(F)F)c1	27.7	0.3	-6.7	75.1*	29.2	71.2*	-14.0	Scp1 DSF=-15.8
O=C(Nc1ccc([N+](=O)[O-])cc1Cl)c1cccc([N+](=O)[O-])c1	0.1	-8.5	5.6	.	-1.0	.	.
CC(OC(=O)c1cc2sccc2n1C)C(=O)NCC1CCCO1 (configuration not stated)	-2.2	1.4	-9.1	1.8	-0.3	.	.
CCc1ccc(/C(C)=N/NC(=O)CNC(=O)/C=C/c2ccco2)cc1	9.3	108.4*	1.0	93.7*	23.8	64.8*	-11.7	Scp1 DSF=-14.1
SMILES	LMPTP inh	SUMO1-SIM PPI	FAS TE block	Scp-1 inhibitor	STEP block	Scp1 confirm	MG interference	others
CC(=O)OC1C2CCC1C([N+]1(C)CCCCC1)CC2 (configuration not stated)	-1.5	-3.2	-6.1	93.5*	1.4	94.9*	-6.0	Scp1 DSF=-24.8
COc1cccc(CN2CCC2(C)C(=O)Nc2cccc(Oc3ccccc3)c2)c1F (configuration not stated)	2.7	-1.7	29.1	.	-0.4	.	.
O/N=C1\CCC\C1=C/c1ccco1	-1.0	-1.1	-10.5	1.8	0.3	.	.
CCCS(=O)(=O)NC(=O)C1(C)CCN(C(=O)Cc2ccc(OC)cc2)C1 (configuration not stated)	-4.4	-3.2	-7.7	.	0.2	.	.
CCN(CC)C(=O)C1=C(C)N(Cc2ccc(F)cc2)C(=O)C(CC(=O)NCCCN(C)C)C1 (configuration not stated)	-9.4	-1.8	-7.6	.	-2.5	.	.
O=C(N/N=C/c1ccc(OC(=O)c2ccc([N+](=O)[O-])cc2)cc1)c1cccnc1	2.2	-5.0	-1.4	-0.1	1.2	.	.
CC(=O)Nc1ccc(-n2nnnc2SCC(=O)Nc2cccc(NC(=O)c3ccco3)c2)cc1	0.1	30.5	-0.5	55.3*	4.4	30.2*	-5.4	Scp1 DSF=2.6
O=c1c2ccccc2sn1-c1cc(S(=O)(=O)N2CCOCC2)ccc1N1CCCC1	-1.0	8.0	-8.1	88.4*	-3.4	55.0*	-18.6	Scp1 DSF=-63.6
Nc1c(C(=O)CSc2n[nH]c(-c3ccccc3)n2)c(=O)[nH]c(=O)n1C1CC1	0.6	-0.6	-2.2	-3.4	-1.4	.	.
Cc1ccc(Cl)cc1NC(=O)Nc1c(C)n(C)n(-c2ccccc2)c1=O	0.0	7.0	1.2	76.5*	-4.4	-18.1	-14.2
O=C(OCc1cc(=O)n2c(n1)sc1ccccc12)c1ccc(O)cc1	1.7	9.2	6.8	63.9*	3.4	53.5*	-20.8	Scp1 DSF=-8.8
Cc1c(OC(=O)c2ccc([N+](=O)[O-])cc2)c2c(c[n+]1C)COC(C)(C)OC2	-2.7	-18.4	-6.1	66.8*	0.9	79.2*	-17.8	Scp1 DSF=-5.6
C/C(=N/NC(N)=S)c1cc2ccc(O)cc2oc1=O	10.2	-1.5	-17.1	54.9*	-3.2	35.9*	-12.3	Scp1 DSF=4.5
CC1(C(=O)Nc2ccc(Cl)c(Cl)c2)CCN1C(=O)C1CCCCC1 (configuration not stated)	0.4	4.1	35.3	.	1.0	.	.
COc1ccc(CNC(=O)CCC(=O)Nc2ccc(Cl)cc2)cc1	-1.2	-0.1	0.3	-4.7	-2.1	.	.
O=C(N/N=C/c1ccc(F)cc1)c1ccc(Br)cc1	0.1	-0.9	-4.1	30.2	-3.3	.	.
O=S(=O)(c1ccc(NC(=S)NN=Cc2ccccc2O)cc1)N1CCCCC1	2.3	7.2	20.0	-5.3	-1.5	.	.
